# Data from ChEMBL document CHEMBL4513216, “Probing the Open Global Health Chemical Diversity Library for Multistage-Active Starting Points for Next-Generation Antimalarials” (ACS Infect Dis, 2020).
# Assay: Toxicity liver stage against HepG2, at 10uM
# Assay type: cell-based
# Design: test concentration 10 uM, cell line HepG2-A16-CD81EGFP
# Conditions: human, HepG2-A16-CD81EGFP cells; read-out: INHIBITION
# Outline: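 Uninfected HepG2-A16-CD81EGFP cells, 3 × 10^3 per well, 1536-well, plated on prespotted compound at 10 μM final, parasite-free screening media added to match infected plates; puromycin 10 μM positive, DMSO 0.5% negative; run in parallel with 48 h PbLuc assay at 37 °C, 5% CO2; viability by CellTiter-Glo luminescence, normalized to controls.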
row,Structure (SMILES),cytotoxicity at 10 µM [%]
1,CN(Cc1cccc(C(N)=O)c1)c1ncc(C#N)cc1Cl,8.36
2,CCS(=O)(=O)N(C)CC(=O)Nc1ccc(Br)cn1,-0.0481
3,O=C(c1ccccc1)N1CCS(=O)(=O)[C@@H]2CCNCC[C@@H]21,-127
4,CCn1nc2c(cc1=O)CN(Cc1nc(CCOC)no1)CC2,-9.24
5,CC(C)C(=O)N1CCCC2(CCCN2Cc2cccnc2)C1 (configuration not stated),5.22
6,CCCS(=O)(=O)N1CCN(c2ccnc(N3CCCCC3)n2)CC1,0.805
7,CC(=O)N1CCCC(Cc2nccn2C)C1 (configuration not stated),-5.52
8,O=C1C(NCc2cccc(O)c2)CCN1Cc1ccccc1 (configuration not stated),-0.539
9,CC(C)C(=O)N1CCC2(CC1)NC(=O)[C@H]1CN(C(=O)N(C)C)C[C@H]12,3.03
10,O=S(=O)(CC1CCCCO1)Nc1cc(F)ccc1-n1cccn1 (configuration not stated),7.71
11,CC(=O)N1CCC2(CC1)CC(NC(=O)N(C)C)c1cc(C)ccc12 (configuration not stated),4.3
12,O=C(CCC1CCCO1)NCCN1CCCCC1 (configuration not stated),-3.79
13,CCOCCCC(=O)NS(=O)(=O)c1ccc(C)s1,10
14,Cc1ccsc1CN(CCN(C)C)C(=O)c1cc2ccccc2[nH]1,-139
15,CCS(=O)(=O)c1ncc(CN2CCOCC2)n1CCCc1ccccc1,7.57
16,Cc1cccc(Cn2cc(C)c(N)n2)c1,-4.14
17,O=C(NC1CCCC1)c1ccc(C2CCCNC2)nc1 (configuration not stated),-13.7
18,Cc1nn(C)cc1CN1CCCC(n2c(=O)oc3ccc(Cl)cc32)C1 (configuration not stated),4.88
19,CC(CNC(=O)c1ccc(Cl)cc1F)N1CCN(C)CC1 (configuration not stated),-8.56
20,CC1CCN(C(=O)c2ccn(COc3ccccc3)n2)CC1,-0.107
21,Cc1cccc(CN2CC[C@H]3[C@H]2CCN3Cc2cnn(C)c2)n1,8.67
22,CC(C)CN1C(=O)C2(CCN(Cc3ccsc3)C2)c2ccccc21 (configuration not stated),15.7
23,Cc1oc(-c2ccoc2)nc1CN1CCCCC1CCn1cccn1 (configuration not stated),-3.65

row,Structure (SMILES),cytotoxicity at 10 µM [%]
1,Cc1cc(C2CCCN(CC(=O)Nc3nc4c(s3)CCC4)C2)n[nH]1 (configuration not stated),-44.2
2,CCC1(CC)CC(=O)N(CC(O)c2ccc(Cl)cc2)C1=O (configuration not stated),4.06
3,Cc1c(C2CCCN(C(=O)Cc3ccccn3)C2)n2c(nc1=O)CCC2 (configuration not stated),8.39
4,Cc1ncsc1CNC(=O)CCN1CCN(c2ccccn2)CC1,2.31
5,CS(=O)(=O)c1nnc(NC(=O)CCc2cccs2)[nH]1,8.91
6,CN(C)c1ccc2c(c1)CN(C(=O)c1cnccn1)C2c1cnco1 (configuration not stated),3.55
7,O=C(CN1C=Nc2ccccc2S1(=O)=O)NCc1ccccc1F,-3.73
8,COc1ccc(C2=NOC(C#N)C2)cc1 (configuration not stated),-11.2
9,CCOc1ccc(CC(CNC(=O)c2ccc(C)s2)C(N)=O)cc1 (configuration not stated),-3.85
10,NC(=O)CC1CCN(C(=O)CCOc2ccc(Cl)cc2)CC1,-7.98
11,Cc1cnn(CCNCc2csc(C)n2)c1,5.79
12,Fc1ccc(C2CN(CCc3ccncc3)CCO2)cc1 (configuration not stated),11
13,O=C(O)[C@@H]1CCN(C(=O)Cc2ccccn2)[C@@H]1c1ccc(F)cc1,4.22
14,COc1cccc(OCC2CCCN(C(=O)c3ccc(N)nc3)C2)c1 (configuration not stated),3.37
15,O=C(NCCNC(=O)c1scnc1Cl)c1cccs1,-9.44
16,Cc1cccc(N(CC(=O)N2CCCCC2)C(=O)C2CCCO2)c1 (configuration not stated),-1.52
17,Cc1ccc2c(c1)CN(C(=O)c1cnc(C)cn1)C(CN(C)C)CO2 (configuration not stated),-22.3
18,COc1nc(C)c(C(=O)N2CCc3[nH]nc(C4CCCC4)c3C2)s1,7.51
19,c1cncc(CN(Cc2ccc(-n3ccnc3)cc2)CC2CCCO2)c1 (configuration not stated),-0.242
20,CN1CCn2nc(-c3nc4ccccc4n3C)cc2C1,-6.99
21,c1ccc(-c2nc3c(c(NCc4n[nH]c5c4CCC5)n2)CCNC3)cc1,-12.8
22,CCOc1ccccc1C1CCCN1 (configuration not stated),-14.1
23,O=C(O)c1nn(CC2CC2)c2c1CN(S(=O)(=O)c1cccnc1)CC2,3.16

row,Structure (SMILES),cytotoxicity at 10 µM [%]
1,Cc1ccc2c(c1)C(NCc1nccn1Cc1ccccc1)CCCO2 (configuration not stated),1.26
2,N[C@H]1CN(S(=O)(=O)c2ccccc2)C[C@@H]1C1CC1,-14.3
3,CCc1cc(C(=O)N[C@@H]2CC[C@@H](N3CCOCC3)[C@@H]2O)no1,37.5
4,CCCN(Cc1cnn(C)c1)S(=O)(=O)c1ccc(F)c(C#N)c1,6.69
5,CCc1cc(C(=O)N2CC[C@@H](c3ccc4c(c3)OCO4)[C@H](O)C2)ccn1,1.48
6,CCC(=O)N1CCC2(CC1)CC(Oc1ccccc1)CO2 (configuration not stated),7.69
7,CC(C)n1cnnc1CN(C)Cc1cnc(-c2cccs2)nc1,8.55
8,CCN(C(=O)CN1CCn2c(nnc2C2CC2)C1)C1=CCCCC1,10
9,COCc1cnc2n1CCN(Cc1cccnc1)C2C (configuration not stated),-8.79
10,O=C(c1cc(-c2ccco2)cs1)N1CCOCC1,4.81
11,CC(C)NC(=O)N1CCN(c2ccc(Cl)nn2)C(=O)C1,5.01
12,CCN(CC)C(=O)[C@@H]1C[C@@H](N)CN1c1nc(N2CCCC2)nc(C)c1C,-6.9
13,CC(C)c1cc(CN(C)C(=O)CN2CCC(C(N)=O)CC2)no1,-0.0154
14,Cc1cc(C)n(-c2ccc(N3CCC4(CC3)OCCO4)nc2)n1,-4.84
15,Cc1ccc(=O)n(CC2(O)CCN(Cc3cnc(N(C)C)nc3)CC2)n1,-26
16,O=C(O)c1ccccc1-c1c(-c2ccccc2)ncn1C[C@H]1CCCN1,6.07
17,CC(C)C(C#N)N1CCN(C(=O)c2cc(-c3ccccn3)no2)CC1 (configuration not stated),-1.54
18,CS(=O)(=O)Nc1ccn(Cc2ccc(Cl)cc2)n1,6.44
19,COCCC(=O)N1C[C@@H](c2cccc(OC)c2)[C@@]2(CCCCC(=O)N2)C1,9.47
20,O=C(c1ccno1)N1CC(c2nc(-c3ccco3)no2)C1,-11.3
21,Cn1cc(CC(=O)N2CCOC(c3nc(C(C)(C)C)n[nH]3)C2)cn1 (configuration not stated),2.4
22,CC(=O)Nc1nc(C2CCN(C(C)C)CC2)cs1,-3.3
23,CNc1nc(N2CCN(CC=C(C)C)C(CCO)C2)nc2c1CCC2 (configuration not stated),-0.6

row,Structure (SMILES),cytotoxicity at 10 µM [%]
1,Cc1cc(NC(C)Cc2cccnc2)n2nccc2n1 (configuration not stated),3.01
2,Cc1cnc(CN(C)C(=O)C23CNCC2CNC3)[nH]1 (configuration not stated),-6.46
3,CCS(=O)(=O)NC[C@]12COC[C@H]1CN(Cc1sccc1C)C2,-75.2
4,O=c1ccc2c([nH]1)CCC(NCc1ccncc1)C2 (configuration not stated),-6.22
5,CC(NC(=O)CSCC#N)c1ccccc1 (configuration not stated),-5.9
6,Cc1cc(OCCC(=O)NCc2ccc(F)cc2)nnc1C,4.4
7,CCCN(CC1CC1)C(=O)Cn1ccccc1=O,9.09
8,CCC(=O)Nc1cccc(C(=O)NCCC2=CSC3=NCCCN23)c1,1.93
9,COc1c(CNCc2cccnc2OC(C)C)c(C(C)C)nn1C,11.1
10,Cc1cc(C(=O)N2CCCC(n3cncn3)C2)c(C)n1CC1CC1 (configuration not stated),2.37
11,CNc1ncc(CN(C)c2nc(C)c3ccc(S(C)(=O)=O)cc3n2)cn1,-3.66
12,CCN(CC)C(=O)CCNC(=O)c1ccccc1N1CCOCC1,-0.768
13,Cc1ccc(C)c(CC(=O)NC2(C#N)CCOCC2)c1,6.31
14,Cc1c(C(=O)NCCC(=O)N2CCOCC2)sc2ccc(F)cc12,4.5
15,CN(C)C(=O)CNC(=O)c1cc(Br)c2c(c1)OCCO2,16.4
16,CNc1ncc(CN(C)Cc2cc(O)c3cc(C)cc(C)c3n2)cn1,-13.9
17,O=C(NC1CCCC1)C1CCN(c2cc(-n3ccnc3)ncn2)CC1,-9.19
18,O=S(=O)(Cc1c(F)cccc1F)NCCOc1cccnc1,-39.7
19,Cc1nc(C(=O)N2C[C@@H]3COC[C@]3(COCc3cccnc3)C2)cs1,-1.92
20,CCN(C)C1COC2(CCN(C(=O)c3cccc(Cl)c3)CC2)C1 (configuration not stated),-5.66
21,CC(C)(C)OC(=O)N1CCCN(c2nnc(Br)s2)CC1,10.5
22,Cc1cnn(CC2CCCN2C(=O)c2cnc3n[nH]c(C)c3c2)c1 (configuration not stated),8.73
23,Cc1ccc2c(n1)N(CC1CC1)CCN(S(=O)(=O)C1CC1)C2,12.4

row,Structure (SMILES),cytotoxicity at 10 µM [%]
1,Cc1cnc(C(=O)N2CCCN(Cc3cnn(C(C)C)c3)CC2)cn1,1.28
2,COc1ccc(Cl)cc1C(=O)N1C[C@H](C(C)C)[C@@H](N)C1,1.17
3,COCc1ccc(OC)c(CNC2CCCNC2=O)c1 (configuration not stated),3.66
4,Cc1nc(Cn2cnc3c(c(Br)nn3C)c2=O)cs1,8.84
5,CN(CCCc1cnn(C)c1)C(=O)Nc1cccc2[nH]ncc12,-1.89
6,CC1CC2(CCN(C(=O)c3csnn3)CC2)c2ccccc21 (configuration not stated),-137
7,NC(=O)c1nc(COc2ccc3c(c2)OCO3)no1,8.55
8,CN(C)C(c1ccccn1)C1CCC(CNC(=O)CC2CCCC2)CC1 (configuration not stated),9.43
9,CC(C)NC(=O)N1CCC2(CC(C(=O)NCc3cccnc3)=NO2)C1 (configuration not stated),-0.8
10,CN1C(=O)CC2(CCN(Cc3cnn(C)c3)CC2)c2ccccc21,15.7
11,Cc1ccc(Oc2ncccc2CNC2CCOCC2)cn1,-3.73
12,C=C(C)CN1C(=O)CC(Cc2ccc(F)cc2)C1=O (configuration not stated),1.62
13,Cc1nc(C(C)C)sc1C(=O)N(C)CCCc1cnn(C)c1,-4.6
14,NC(=O)c1ccc(N2CCCCC2)c(NC(=O)c2cc(Br)ccc2Cl)c1,59.6
15,O=C(c1c[nH]c(=O)[nH]c1=O)N1CCCC(c2cnccn2)C1 (configuration not stated),-3.58
16,COc1ccc(CN(C)Cc2nc3c(cnn3C)c(=O)[nH]2)cc1OC,0.457
17,Cc1csc(CN(C)C(=O)C2CCC(=O)N(CCN(C)C)C2)n1 (configuration not stated),15.6
18,N#Cc1ccc(CN(CC(N)=O)Cc2cccc(F)c2)cc1,-2.01
19,C=C(C)CNC(C)c1ccc(S(C)(=O)=O)c(F)c1 (configuration not stated),0.563
20,COc1cccc(Cn2ncnc2CCSC)c1,-1.22
